Source: ChEMBL document CHEMBL1135937, “Further studies on conformationally constrained tricyclic tropane analogues and their uptake inhibition at monoamine transporter sites: synthesis of (Z)-9-(substituted arylmethylene)-7-azatricyclo[4.3.1.0(3,7)]decanes as a novel class of serotonin transporter inhibitors” (J Med Chem, 2002)

Legend:
[1] = target: Sodium-dependent dopamine transporter (Rattus norvegicus, UniProt P23977); test: Ability to inhibit high affinity reuptake of [3H]DA from dopamine transporter into nerve endings synaptosomes; assay type: subcellular, Brain
Method in brief: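 Rat striatal P2 synaptosomes in modified KRH buffer (pH 7.4, with nialamide), preincubated with drug for 30 min at 4 °C, then 15 min at 37 °C. Uptake of [3H]DA (~5 nM final) ran for 5 min and was stopped by cold Na-free buffer and filtration. IC50 from six concentrations in triplicate; Ki by Cheng–Prusoff, 2–4 experiments.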

[2] = target: Norepinephrine transporter (Rattus norvegicus, UniProt Q9WTR4); test: Ability to inhibit high affinity reuptake of [3H]-NE (Norepinephrine transporter) into nerve ending synaptosomes prepared from brain regions; assay type: subcellular
[3] = target: Sodium-dependent serotonin transporter (Rattus norvegicus, UniProt P31652); test: Inhibition of high affinity re-uptake of [3H]5-HT (serotonin) into nerve ending synaptosomes; assay type: subcellular, Brain
Method in brief: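 Synaptosomes (P2) from rat midbrain in modified KRH buffer (pH 7.4, with nialamide), preincubated with drug for 30 min at 4 °C, then 15 min at 37 °C. [3H]5-HT (~5 nM final) uptake ran for 5 min, then filtration and scintillation counting. IC50 from six concentrations in triplicate; Ki by Cheng–Prusoff, 2–4 experiments.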

[4] = Uptake ratio Ki of dopamine relative to serotonin (5-HT) at monoamine transporter
[5] = Uptake ratio Ki of norepinephrine relative to dopamine at monoamine transporter
[6] = Uptake ratio Ki of norepinephrine relative to serotonin (5-HT) at monoamine transporter

Sequence of Sodium-dependent serotonin transporter (P31652 whole entry): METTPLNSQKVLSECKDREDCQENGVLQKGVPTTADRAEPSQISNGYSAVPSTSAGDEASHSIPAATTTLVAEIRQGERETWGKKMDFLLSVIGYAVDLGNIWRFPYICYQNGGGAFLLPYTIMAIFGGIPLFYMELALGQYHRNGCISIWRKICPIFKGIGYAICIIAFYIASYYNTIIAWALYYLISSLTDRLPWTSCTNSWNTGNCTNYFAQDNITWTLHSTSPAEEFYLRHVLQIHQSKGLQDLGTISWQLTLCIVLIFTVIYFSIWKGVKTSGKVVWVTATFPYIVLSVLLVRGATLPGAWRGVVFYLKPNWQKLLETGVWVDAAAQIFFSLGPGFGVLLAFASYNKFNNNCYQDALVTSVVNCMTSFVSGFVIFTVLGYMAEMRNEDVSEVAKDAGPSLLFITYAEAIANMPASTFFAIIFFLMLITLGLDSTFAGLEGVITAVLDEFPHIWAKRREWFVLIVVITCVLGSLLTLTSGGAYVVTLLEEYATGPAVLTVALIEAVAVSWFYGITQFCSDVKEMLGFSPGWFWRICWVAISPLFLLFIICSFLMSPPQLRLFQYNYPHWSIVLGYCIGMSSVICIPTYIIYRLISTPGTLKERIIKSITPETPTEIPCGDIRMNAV
Sequence of Sodium-dependent dopamine transporter (P23977 whole entry): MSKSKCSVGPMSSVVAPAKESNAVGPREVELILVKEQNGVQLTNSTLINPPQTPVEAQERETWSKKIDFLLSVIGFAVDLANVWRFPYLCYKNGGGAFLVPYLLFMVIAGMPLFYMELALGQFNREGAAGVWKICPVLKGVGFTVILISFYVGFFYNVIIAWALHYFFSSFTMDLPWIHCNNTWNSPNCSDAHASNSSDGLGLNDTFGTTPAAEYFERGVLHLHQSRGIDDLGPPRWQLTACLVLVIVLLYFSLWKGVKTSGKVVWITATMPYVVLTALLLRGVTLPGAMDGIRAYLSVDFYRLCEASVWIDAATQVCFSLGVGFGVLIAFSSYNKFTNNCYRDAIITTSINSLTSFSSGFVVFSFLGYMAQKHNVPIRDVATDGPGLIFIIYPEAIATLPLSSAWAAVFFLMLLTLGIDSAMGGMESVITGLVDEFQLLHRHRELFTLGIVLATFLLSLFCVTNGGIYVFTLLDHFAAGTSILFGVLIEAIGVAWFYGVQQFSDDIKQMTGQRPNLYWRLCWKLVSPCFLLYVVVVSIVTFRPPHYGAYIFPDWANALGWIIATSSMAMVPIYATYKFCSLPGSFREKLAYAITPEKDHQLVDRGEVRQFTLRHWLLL
Sequence of Norepinephrine transporter (Q9WTR4 whole entry): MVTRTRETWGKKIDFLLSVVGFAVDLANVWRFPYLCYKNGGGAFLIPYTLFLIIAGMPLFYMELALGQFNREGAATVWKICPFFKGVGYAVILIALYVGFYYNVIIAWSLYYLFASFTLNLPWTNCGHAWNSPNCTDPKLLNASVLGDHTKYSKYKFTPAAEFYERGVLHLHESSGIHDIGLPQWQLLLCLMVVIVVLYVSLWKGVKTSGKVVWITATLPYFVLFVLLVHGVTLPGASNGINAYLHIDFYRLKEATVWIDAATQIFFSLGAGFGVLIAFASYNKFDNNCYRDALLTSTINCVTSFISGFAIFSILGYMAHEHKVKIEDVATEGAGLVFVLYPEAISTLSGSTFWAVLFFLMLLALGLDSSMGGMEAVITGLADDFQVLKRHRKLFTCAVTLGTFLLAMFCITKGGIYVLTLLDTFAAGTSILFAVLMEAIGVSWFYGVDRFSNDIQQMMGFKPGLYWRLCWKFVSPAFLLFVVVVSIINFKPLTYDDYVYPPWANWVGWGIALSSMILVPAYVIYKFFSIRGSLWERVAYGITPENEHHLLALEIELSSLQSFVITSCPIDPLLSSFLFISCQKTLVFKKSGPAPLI

Row | Structure (SMILES) | Ki [1] | Ki [2] | Ki [3] | Ratio [4] | Ratio [5] | Ratio [6]
1 | CC(=O)OCC1C2CC3CCC1N3C/C2=C\c1ccc(Cl)c(Cl)c1 (stereo unspecified) | 1.87 µM | 0.638 µM | 0.0016 µM | 1170 | 0.34 | 399
2 | O=C(CCCCCCCCCC(=O)OCC1C2CC3CCC1N3C/C2=C\c1ccc(Cl)c(Cl)c1)OCC1C2CC3CCC1N3C/C2=C\c1ccc(Cl)c(Cl)c1 (stereo unspecified) | > 10 µM | > 10 µM | 0.0085 µM | > 1170 |  | > 1170
3 | O=C(OCC1C2CC3CCC1N3C/C2=C\c1ccc(Br)cc1)c1ccccc1 (stereo unspecified) | 3.3 µM | 4.47 µM | 0.00395 µM | 835 | 1.35 | 1130
4 | COC(=O)C1C2CC3CCC1N3C/C2=C\c1ccc(I)cc1Cl (stereo unspecified) | 6.64 µM | 0.508 µM | 0.074 µM | 89.7 | 0.08 | 6.9
5 | COC(=O)C1C2CC3CCC1N3C/C2=C\c1ccc(/C=C2\CN3C4CCC3C(C(=O)OC)C2C4)cc1 (stereo unspecified) | 38.9 µM | 33.4 µM | 0.993 µM | 39.2 | 0.86 | 34
6 | Clc1ccc(/C=C2\CN3C4CCC3C(COc3ccc(I)cc3)C2C4)cc1Cl (stereo unspecified) | 13.7 µM | 2.51 µM | 1.17 µM | 11.7 | 0.18 | 2.1
7 | COC(=O)C1C2CC3CCC1N3C/C2=C\c1ccc(C)c(C)c1 (stereo unspecified) |  | 0.659 µM | 0.0101 µM |  |  | 65
8 | COC(=O)C1C2CC3CCC1N3C/C2=C\c1ccc(Cl)cc1 (stereo unspecified) | 0.853 µM | 0.208 µM | 0.0343 µM | 24.8 | 0.24 | 6
9 | COC(=O)C1C2CC3CCC1N3C/C2=C\c1ccc(F)c(F)c1 (stereo unspecified) | 7.44 µM | 0.394 µM | 0.101 µM | 73.7 | 0.05 | 3.9
10 | CNC(=O)C1C2CC3CCC1N3C/C2=C\c1ccc(Cl)c(Cl)c1 (stereo unspecified) | 3.78 µM | 0.417 µM | 0.0298 µM | 127 | 0.11 | 14
11 | CC(=O)OCC1C2CC3CCC1N3C/C2=C\c1cccc(Cl)c1 (stereo unspecified) | 5.98 µM | 1.18 µM | 0.0929 µM | 64.4 | 0.2 | 12.7
12 | COC(=O)C1C2CC3CCC1N3C/C2=C\c1ccc2ccc3cccc4ccc1c2c34 (stereo unspecified) | 9.92 µM |  | 0.86 µM | 11.5 |  | 
13 | COC(=O)C1C2CC3CCC1N3C/C2=C\c1ccc(C)c(Cl)c1 (stereo unspecified) | > 10 µM | 0.198 µM | 0.0064 µM | > 1560 | < 0.02 | 31
14 | COC(=O)C1C2CC3CCC1N3C/C2=C\c1ccc(Br)cc1 (stereo unspecified) | 0.495 µM | 0.178 µM | 0.011 µM | 45 | 0.36 | 16
15 | COC(=O)C1C2CC3CCC1N3C/C2=C\c1ccc(OC)cc1 (stereo unspecified) | 3.13 µM | 0.187 µM | 0.056 µM | 55.9 | 0.06 | 3.3
16 | COC(=O)C1C2CC3CCC1N3C/C2=C\c1ccc(F)cc1 (stereo unspecified) | 6.62 µM | 0.584 µM | 0.335 µM | 19.7 | 0.09 | 1.7
17 | COC(=O)C1C2CC3CCC1N3C/C2=C\c1ccc(C(C)C)cc1 (stereo unspecified) |  | 1.11 µM | 0.0102 µM |  |  | 109
18 | COC(=O)C1C2CC3CCC1N3C/C2=C\c1ccc2ccccc2c1 (stereo unspecified) | 0.735 µM | 0.157 µM | 0.021 µM | 35 | 0.21 | 7.5
19 | COC(=O)C1C2CC3CCC1N3C/C2=C\c1ccc(C(F)(F)F)cc1 (stereo unspecified) |  | 1.83 µM | 0.0126 µM |  |  | 145
20 | O=C(OCC1C2CC3CCC1N3C/C2=C\c1ccc(Cl)c(Cl)c1)c1ccc(I)cc1 (stereo unspecified) | 17.7 µM | 8.59 µM | 0.0487 µM | 363 | 0.48 | 176
21 | O=C(OCC1C2CC3CCC1N3C/C2=C\c1ccc(I)c(Cl)c1)c1ccccc1 (stereo unspecified) | > 10 µM | > 10 µM |  | > 6e+06 |  | > 6e+06
22 | O=C(OCC1C2CC3CCC1N3C/C2=C\c1ccc(I)cc1)c1ccccc1 (stereo unspecified) | > 10 µM | 8.19 µM |  | > 100000 | < 0.82 | 81900
